The structures appear in SMILES notation.

What all share (format): ADME
The nature of data set [1]: Compound was evaluated, at a concentration of 10 mM acid, the solubility ratio is obtained by dividing the solubility of sickle hemoglobin (HbS) with the compound (grams per deciliter) by the solubility of the untreated sample (grams per deciliter). As to conditions: 10000 µM. In short, it runs like this: (§1)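 Sodium salt of acid (made with 1 equiv NaHCO3, 0.18 M stock in 0.15 M phosphate pH 7.4) diluted into HbS (~35 g %, 0.15 M phosphate), deoxygenated with dithionite, sealed in EPR tubes; final drug 5–40 mM. Spun alongside deoxy-HbS buffer control and 40 mM phenylalanine control; solubility at 35 °C, g/dL. Ratio = drug/control solubility; % increase relative to initial minus control; SD reported.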

Data set [2] can be described thus: Compound was evaluated, at a concentration of 5 mM acid, for its ability to increase the solubility of sickle hemoglobin. As to conditions: 5000 µM. In short, it runs like this:
as §1

A short description of data set [3]: Compound was evaluated, at a concentration of 20 mM acid, for its ability to increase the solubility of sickle hemoglobin. The following applies: 20000 µM. In short, it runs like this:
as §1

Data set [4] is described as follows: Compound was evaluated, at a concentration of 40 mM acid, for its ability to increase the solubility of sickle hemoglobin. As to conditions: 40000 µM. An outline of the steps:
as §1

Data set [5] can be described thus: Compound was evaluated, at a concentration of 10 mM acid, for its ability to increase the solubility of sickle hemoglobin. As to conditions: 10000 µM. In short, it runs like this: as §1
Data set [6] can be described thus: Compound was evaluated, at a concentration of 40 mM acid, the solubility ratio is obtained by dividing the solubility of sickle hemoglobin (HbS) with the compound (grams per deciliter) by the solubility of the untreated sample (grams per deciliter). As to conditions: 40000 µM. An outline of the steps: as §1
The nature of data set [7]: Compound was evaluated, at a concentration of 5 mM acid, the solubility ratio is obtained by dividing the solubility of sickle hemoglobin (HbS) with the compound (grams per deciliter) by the solubility of the untreated sample (grams per deciliter). The following applies: 5000 µM. In short, it runs like this: as §1
Data set [8] can be described thus: Compound was evaluated, at a concentration of 20 mM acid, the solubility ratio is obtained by dividing the solubility of sickle hemoglobin (HbS) with the compound (grams per deciliter) by the solubility of the untreated sample (grams per deciliter). The following applies: 20000 µM. In short, it runs like this: as §1
The nature of data set [9]: Compound was evaluated, at a concentration of 40 mM acid, for its ability to increase the solubility of sickle haemoglobin. As to conditions: 40000 µM. An outline of the steps:
as §1

In the case of `O=C(O)COCc1ccc(Br)cc1`, the Solubility ratio came out at 1.118 in [1], 1.398 in data set [6], 1.059 in data set [7] and 1.233 in data set [8]. Besides, the HbS solubilized in [2] was 13%; in data set [3], 51%; in data set [4] it was 87.7%; in data set [5] it was 25.8%.

Consider `C=C(CC)C(=O)c1ccc(OCC(=O)O)c(Cl)c1Cl` [ETHACRYNIC ACID], for which the Solubility ratio is 1.166 in data set [1], 1.375 in data set [6], 1.106 in data set [7] and 1.317 in [8]. Also, the HbS solubilized came to 25.3% in data set [2], 76.2% in data set [3], 89.4% in data set [4] and 39.5% in [5].

Take `O=C(O)COCc1ccc(Cl)c(Cl)c1`: the HbS solubilized is on record as 88% in data set [9], 22.1% in [2], 82.3% in data set [3] and 42.6% in data set [5]. Moreover, the Solubility ratio stood at 1.166 in data set [1], 1.345 in data set [6], 1.087 in [7] and 1.321 in [8].

(Values after ChEMBL document CHEMBL1122555, “Design, synthesis, and testing of potential antisickling agents. 3. Ethacrynic acid” (J Med Chem, 1984).)
